Assay results taken from ChEMBL document CHEMBL3616417, “Discovery of selective N-[3-(1-methyl-piperidine-4-carbonyl)-phenyl]-benzamide-based 5-HT₁ F receptor agonists: Evolution from bicyclic to monocyclic cores” (Bioorg Med Chem Lett, 2015).
The source made the active and inactive calls. The rule behind the calls is not given here.

Key:
[1] = biological target: 5-hydroxytryptamine receptor 1D (Homo sapiens) (UniProt P28221); assay: Inhibition of radioligand binding to human 5HT1D receptor at 10 uM
Procedure, shortened: (§1)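 Single-concentration radioligand displacement at 10 µM test compound in cell lines expressing the human 5-HT1A, 5-HT1B or 5-HT1D receptor. Read-out is percent inhibition of radioligand binding.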

[2] = biological target: 5-hydroxytryptamine receptor 1D (Homo sapiens) (UniProt P28221); assay: Binding affinity to human 5HT1D receptor by radioligand binding assay
Procedure, shortened: (§2)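 In vitro radioligand displacement binding on cell lines expressing the appropriate human serotonin receptor subtype. Affinity is expressed as Ki (nM), each the mean of at least two determinations.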

[3] = biological target: T1, 5-hydroxytryptamine receptor 1A (Homo sapiens) (UniProt P08908); assay: Inhibition of radioligand binding to human 5HT1A receptor at 10 uM; procedure, shortened: as §1
T1 sequence (whole entry): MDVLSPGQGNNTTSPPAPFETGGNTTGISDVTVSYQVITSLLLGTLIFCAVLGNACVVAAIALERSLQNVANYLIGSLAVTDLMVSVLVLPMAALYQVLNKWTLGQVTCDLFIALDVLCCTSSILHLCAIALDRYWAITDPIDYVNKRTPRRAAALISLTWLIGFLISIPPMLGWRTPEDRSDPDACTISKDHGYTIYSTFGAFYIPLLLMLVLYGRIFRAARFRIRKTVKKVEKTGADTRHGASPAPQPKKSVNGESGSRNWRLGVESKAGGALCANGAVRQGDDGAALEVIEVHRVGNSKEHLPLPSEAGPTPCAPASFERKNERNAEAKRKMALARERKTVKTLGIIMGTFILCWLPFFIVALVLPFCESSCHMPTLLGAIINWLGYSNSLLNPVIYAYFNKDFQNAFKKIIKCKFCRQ

[4] = biological target: T2, 5-hydroxytryptamine receptor 1F (Homo sapiens, UniProt P30939); assay: Binding affinity to human 5HT1F receptor by radioligand binding assay; procedure, shortened: as §2
T2 sequence (P30939 whole entry): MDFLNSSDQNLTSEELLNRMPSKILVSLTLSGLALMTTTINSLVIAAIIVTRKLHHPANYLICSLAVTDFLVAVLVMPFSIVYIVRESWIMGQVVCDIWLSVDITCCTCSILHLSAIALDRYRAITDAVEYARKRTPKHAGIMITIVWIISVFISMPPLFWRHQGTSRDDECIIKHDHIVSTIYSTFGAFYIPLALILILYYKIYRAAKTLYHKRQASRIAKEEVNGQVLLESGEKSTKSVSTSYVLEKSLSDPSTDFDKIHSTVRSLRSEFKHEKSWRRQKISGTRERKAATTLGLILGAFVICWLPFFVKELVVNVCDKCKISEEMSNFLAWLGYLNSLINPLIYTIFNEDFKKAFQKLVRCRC

[5] = biological target: 5-HT1B/5-HT1F (Homo sapiens) (UniProt P30939+P28222); assay: Selectivity index, ratio of Ki for human 5HT1B receptor to Ki for human 5HT1F receptor
Procedure, shortened: (§3)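 Ratio of the Ki at the 5-HT1A, 5-HT1B or 5-HT1D receptor to the Ki at the 5-HT1F receptor. Each Ki comes from at least two radioligand binding determinations in cell lines expressing the human receptor.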

[6] = biological target: T1, 5-hydroxytryptamine receptor 1A (Homo sapiens); assay: Binding affinity to human 5HT1A receptor by radioligand binding assay; procedure, shortened: as §2
[7] = biological target: 5-hydroxytryptamine receptor 1B (Homo sapiens) (UniProt P28222); assay: Inhibition of radioligand binding to human 5HT1B receptor at 10 uM; procedure, shortened: as §1
[8] = biological target: 5-hydroxytryptamine receptor 1B (Homo sapiens) (UniProt P28222); assay: Binding affinity to human 5HT1B receptor by radioligand binding assay; procedure, shortened: as §2
[9] = biological target: 5-HT1D/5-HT1F (Homo sapiens) (UniProt P30939+P28221); assay: Selectivity index, ratio of Ki for human 5HT1D receptor to Ki for human 5HT1F receptor; procedure, shortened: as §3
[10] = biological target: 5-HT1A/5-HT1F (Homo sapiens) (UniProt P30939+P08908); assay: Selectivity index, ratio of Ki for human 5HT1A receptor to Ki for human 5HT1F receptor; procedure, shortened: as §3
[11] = biological target: T3, 5-hydroxytryptamine receptor 1F (Homo sapiens) (UniProt P30939); assay: Agonist activity at human 5HT1F receptor expressed in LM(tk-) cells by [35S]GTPgammaS binding assay relative to 5-HT; assay type: functional, cell-based
T3 sequence (whole entry): T2 sequence (P30939 whole entry)

[12] = biological target: T2, 5-hydroxytryptamine receptor 1F; assay: Agonist activity at human 5HT1F receptor expressed in LM(tk-) cells by [35S]GTPgammaS binding assay; assay type: functional, cell-based

Sequence of 5-HT1B/5-HT1F (Homo sapiens) (P28222 whole entry, looked up, one chain of several): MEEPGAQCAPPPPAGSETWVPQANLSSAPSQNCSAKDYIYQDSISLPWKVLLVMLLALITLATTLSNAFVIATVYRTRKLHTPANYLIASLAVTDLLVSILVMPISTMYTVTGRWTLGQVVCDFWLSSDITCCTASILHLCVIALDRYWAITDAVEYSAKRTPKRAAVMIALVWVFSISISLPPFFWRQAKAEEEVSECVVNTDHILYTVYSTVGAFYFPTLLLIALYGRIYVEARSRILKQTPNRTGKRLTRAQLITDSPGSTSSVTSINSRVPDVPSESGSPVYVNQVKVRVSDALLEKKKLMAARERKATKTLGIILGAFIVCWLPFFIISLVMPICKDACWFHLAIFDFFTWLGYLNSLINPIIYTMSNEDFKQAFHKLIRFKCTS
Sequence of 5-hydroxytryptamine receptor 1B (Homo sapiens) (P28222 whole entry): as the sequence (P28222 whole entry, looked up, one chain of several) above
Sequence of 5-hydroxytryptamine receptor 1D (Homo sapiens) (P28221 whole entry): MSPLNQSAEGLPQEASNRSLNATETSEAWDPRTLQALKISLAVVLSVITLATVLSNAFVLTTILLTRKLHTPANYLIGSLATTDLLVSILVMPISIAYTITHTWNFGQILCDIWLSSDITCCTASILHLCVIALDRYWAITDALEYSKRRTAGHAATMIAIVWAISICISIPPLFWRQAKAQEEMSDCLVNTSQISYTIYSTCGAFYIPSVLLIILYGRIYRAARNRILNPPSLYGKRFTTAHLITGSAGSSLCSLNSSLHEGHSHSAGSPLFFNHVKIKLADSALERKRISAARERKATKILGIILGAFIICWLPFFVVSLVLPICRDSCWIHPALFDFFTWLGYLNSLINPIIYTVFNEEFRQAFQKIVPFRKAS
Sequence of 5-HT1D/5-HT1F (Homo sapiens) (P28221 whole entry, looked up, one chain of several): as the sequence (P28221 whole entry) above

Row | Compound | inhibition [1] [%] | Activity [2] | inhibition [3] [%] | Ki [4] [nM] | Ratio Ki [5] | Activity [6] | inhibition [7] [%] | Activity [8] | Ratio Ki [9] | Ratio Ki [10] | Emax [11] [%] | EC50 [12] [nM]
1 | CN1CCC(C(=O)c2cccc(NC(=O)c3ccc(F)cc3)c2O)CC1 | < 50 | inactive | < 50 | 1100 | 2.5 | inactive | – | – | – | – | – | –
2 | Cc1c(NC(=O)c2ccc(F)cc2)cccc1C(=O)C1CCN(C)CC1 | < 50 | inactive | < 50 | 870 | – | inactive | < 50 | inactive | – | – | – | –
3 | COc1c(NC(=O)c2ccc(F)cc2)cccc1C(=O)C1CCN(C)CC1 | – | – | – | 610 | 4.3 | – | – | – | 3.4 | 0.5 | – | –
4 | CN1CCC(C(=O)c2cccc(NC(=O)c3ccc(F)cc3)c2F)CC1 | < 50 | inactive | < 50 | 8.3 | – | inactive | < 50 | inactive | – | – | 85 | 55
5 | CN1CCC(C(=O)c2cc(NC(=O)c3ccc(F)cc3)ccc2F)CC1 | < 50 | inactive | < 50 | 1300 | – | inactive | < 50 | inactive | – | – | – | –
6 | CN1CCC(C(=O)c2cc(NC(=O)c3ccc(F)cc3)ccn2)CC1 | < 50 | inactive | < 50 | – | – | inactive | < 50 | inactive | – | – | – | –
7 | CN1CCC(C(=O)c2cncc(NC(=O)c3ccc(F)cc3)c2)CC1 | – | – | – | 3200 | – | – | < 50 | inactive | 0.6 | 1 | – | –
8 | CN1CCC(c2c[nH]c3ccc(NC(=O)c4ccc(F)cc4)cc23)CC1 | – | – | – | – | 54 | – | – | – | 98 | 5 | – | –
9 | CN1CCC(C(=O)c2cc(F)cc(NC(=O)c3ccc(F)cc3)c2)CC1 | < 50 | inactive | – | 41 | – | – | < 50 | inactive | – | 22 | – | –
10 | CN1CCC(C(=O)c2ccnc(NC(=O)c3ccc(F)cc3)c2)CC1 | – | – | – | 2400 | 2 | – | – | – | 0.5 | 0.7 | – | –
11 | CN1CCC(C(=O)c2cccc(NC(=O)c3ccc(F)cc3)c2Cl)CC1 | – | – | – | 1700 | 1.6 | – | – | – | 0.2 | 0.3 | – | –
12 | CN1CCC(C(=O)c2ccc(F)c(NC(=O)c3ccc(F)cc3)c2)CC1 | < 50 | inactive | – | 530 | – | – | < 50 | inactive | – | 2 | – | –
13 | CN1CCC(C(=O)c2cccc(NC(=O)c3ccc(F)cc3)n2)CC1 | – | – | – | 9.5 | – | – | < 50 | inactive | 110 | 91 | 90 | 110
14 | CN1CCC(C(=O)c2cccc(NC(=O)c3ccc(F)cc3)c2)CC1 | – | – | – | 5.1 | – | – | < 50 | inactive | 730 | 170 | 79 | 87
